Laboratory results published in the RNAGym collection of RNA variant scans (doi:10.1002/anie.201605470).

B1: Osa-1-4 twister ribozyme (parent)
chain: CCGCCUAACACUGCCAAUGCCGGUCCCAAGCCCGGAUAAAAGUGGAGGGGGCGG

Variants of: B1
Experiment: self-cleavage, relative activity (ratio to wild type); higher = more cleavage; co-transcriptional
Outline: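 A DNA template encoding a 54-nucleotide twister ribozyme from Oryza sativa was made so that each of the 48 positions downstream of the cleavage site carried 97 % wild-type base and 1 % of each other base. Transcription in vitro ran for 2 h at 37 °C, during which the ribozyme could cleave itself. Reverse transcription used a template-switching oligonucleotide, and the products were PCR-amplified and deep-sequenced. Each read was scored as cleaved or uncleaved by whether upstream sequence was present, and relative activity is the fraction cleaved normalised to wild type.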

In order of rising self-cleavage:
1. CCGCCUAACACUGCCAAUGCCGGGCCCAAGCCCGGAUAAAAGUGGAGGGGGCCG [G53C U24G]  0.01
2. CCGCCUAACACUGCCAAUGCCGGCCCCAAGCCCGGAUAAAAGUGGAGGGGGCCG [G53C U24C]  0.03
3. CCGCCUAACACUGCCAAUGCCGGGCCCAAGCCCGGAUAAAAGUGGAGGGGGCGA [G54A U24G]  0.03
4. CCGCCUAACACUGCCAAUGCCGGGCCCAAGCCCGGAUAAAAGUGGAGGGGGCGU [G54U U24G]  0.04
5. CCGCCUAACACGGCCAAUGCCGGUCCCAAGCCCGGAUAAAAGUGGAGGGGGCCG [G53C U12G]  0.04
6. CCGCCUAACACUGCCAAUGCCGGACCCAAGCCCGGAUAAAAGUGGAGGGGGCCG [G53C U24A]  0.04
7. CCGCCUAACACCGCCAAUGCCGGUCCCAAGCCCGGAUAAAAGUGGAGGGGGCCG [G53C U12C]  0.05
8. CCGCCUAACACUGCCAAUGCCGGACCCAAGCCCGGAUAAAAGUGGAGGGGGCGC [G54C U24A]  0.07
9. CCGCCUAACACAGCCAAUGCCGGUCCCAAGCCCGGAUAAAAGUGGAGGGGGCCG [G53C U12A]  0.07
10. CCGCCUAACACGGCCAAUGCCGGUCCCAAGCCCGGAUAAAAGUGGAGGGGGCUG [G53U U12G]  0.07
11. CCGCCUAACACUGCCAAUGCCGGUCCCAAGCCCGGAUAAAAGUGGAGGGGGCCC [G53C G54C]  0.08
12. CCGCCUAACACUGCCAAAGCCGGUCCCAAGCCCGGAUAAAAGUGGAGGGGGCCG [G53C U18A]  0.09
13. CCGCCUAACACUGCCAACGCCGGUCCCAAGCCCGGAUAAAAGUGGAGGGGGCCG [G53C U18C]  0.1
14. CCGCCUAACACUGCCAAUGCCGGUCCCAAGCCCGGAUAAAAGUGGAGGGGGCCA [G53C G54A]  0.1
15. CCGCCUAACACAGCCAAUGCCGGUCCCAAGCCCGGAUAAAAGUGGAGGGGGCUG [G53U U12A]  0.12
16. CCGCCUAACACUGCCAAUGCCGGACCCAAGCCCGGAUAAAAGUGGAGGGGGCGA [G54A U24A]  0.13
17. CCGCCUAACACUGCCAAUGCCGGCCCCAAGCCCGGAUAAAAGUGGAGGGGGCGA [G54A U24C]  0.13
18. CCGCCUAACACCGCCAAUGCCGGUCCCAAGCCCGGAUAAAAGUGGAGGGGGCUG [G53U U12C]  0.13
19. CCGCCUAACACUGCCAAGGCCGGUCCCAAGCCCGGAUAAAAGUGGAGGGGGCCG [G53C U18G]  0.14
20. CCGCCUAACACUGCCAAUGCCGGCCCCAAGCCCGGAUAAAAGUGGAGGGGGCGU [G54U U24C]  0.23
21. CCGCCUAACACUGCCAAUGCCGGUCCCAAGCCCGGAUAAAAGUGGAGGGGGCCU [G53C G54U]  0.25
22. CCGCCUAACACUGCCAAUGCCGGUCCCAAGCCCGGAAAAAAGUGGAGGGGGCUG [G53U U37A]  0.32
23. CCGCCUAACACUGCCAAUGCCGGACCCAAGCCCGGAUAAAAGUGGAGGGGGCGU [G54U U24A]  0.34
24. CCGCCUAACACUGCCAAUGCCGGUCCCAAGCCCGGAUAAAAGGGGAGGGGGCAG [G53A U43G]  0.37
25. CCGCCUAACACGGCCAAUGCCGGUCCCAAGCCCGGAUAAAAGUGGAGGGGGCGU [G54U U12G]  0.4
26. CCGCCUAACACUGCCAAUGCCGGUCCCAAGCCCGGAUAAAAGCGGAGGGGGCAG [G53A U43C]  0.43
27. CCGCCUAACACUGCCAAUGCCGGUCCCAAGCCCGGACAAAAGUGGAGGGGGCUG [G53U U37C]  0.55
28. CCGCCUAACACUGCCAAUGCCGGUCCCAAGCCCGGAUAAAAGCGGAGGGGGCGA [G54A U43C]  0.58
29. CCGCCUAACACUGCCAAUGCCGGUCCCAAGCCCGGAGAAAAGUGGAGGGGGCUG [G53U U37G]  0.61
30. CCGCCUAACACAGCCAAUGCCGGUCCCAAGCCCGGAUAAAAGUGGAGGGGGCGU [G54U U12A]  0.62
31. CCGCCUAACACUGCCAAUGCCGGUCCCAAGCCCGGAUAAAAGAGGAGGGGGCAG [G53A U43A]  0.64
32. CCGCCUAACACUGCCAAGGCCGGUCCCAAGCCCGGAUAAAAGUGGAGGGGGCAG [G53A U18G]  0.65
33. CCGCCUAACACCGCCAAUGCCGGUCCCAAGCCCGGAUAAAAGUGGAGGGGGCGU [G54U U12C]  0.67
34. CCGCCUAACACUGCCAAUGCCGGUCCCAAGCCCGGAUAAAAGGGGAGGGGGCGA [G54A U43G]  0.69
35. CCGCCUAACACUGCCAAUGCCGGUCCCAAGCCCGGAAAAAAGUGGAGGGGGCGC [G54C U37A]  0.71
36. CCGCCUAACACUGCCAAGGCCGGUCCCAAGCCCGGAUAAAAGUGGAGGGGGCGU [G54U U18G]  0.73
37. CCGCCUAACACUGCCAAGGCCGGUCCCAAGCCCGGAUAAAAGUGGAGGGGGCGC [G54C U18G]  0.77
38. CCGCCUAACACUGCCAAAGCCGGUCCCAAGCCCGGAUAAAAGUGGAGGGGGCAG [G53A U18A]  0.8
39. CCGCCUAACACUGCCAACGCCGGUCCCAAGCCCGGAUAAAAGUGGAGGGGGCAG [G53A U18C]  0.83
40. CCGCCUAACACUGCCAAUGCCGGUCCCAAGCCCGGAUAAAAGAGGAGGGGGCGA [G54A U43A]  0.84
41. CCGCCUAACACUGCCAAAGCCGGUCCCAAGCCCGGAUAAAAGUGGAGGGGGCGC [G54C U18A]  0.85
42. CCGCCUAACACUGCCAAAGCCGGUCCCAAGCCCGGAUAAAAGUGGAGGGGGCGU [G54U U18A]  0.9
43. CCGCCUAACACUGCCAACGCCGGUCCCAAGCCCGGAUAAAAGUGGAGGGGGCGC [G54C U18C]  0.91
44. CCGCCUAACACUGCCAACGCCGGUCCCAAGCCCGGAUAAAAGUGGAGGGGGCGU [G54U U18C]  0.95
45. CCGCCUAACACUGCCAAUGCCGGUCCCAAGCCCGGAUAAAAGUGGAGGGGGCGA [G54A]  1
46. CCGCCUAACACUGCCAAUGCCGGUCCCAAGCCCGGAUAAAAGUGGAGGGGGCGU [G54U]  1
47. CCGCCUAACACUGCCAAUGCCGGUCCCAAGCCCGGAUAAAAGUGGAGGGGGCGC [G54C]  1
48. CCGCCUAACACUGCCAAUGCCGGUCCCAAGCCCGGACAAAAGUGGAGGGGGCGC [G54C U37C]  1.02
49. CCGCCUAACACUGCCAAUGCCGGUCCCAAGCCCGGAGAAAAGUGGAGGGGGCGC [G54C U37G]  1.03
